Data from ChEMBL document CHEMBL1139420, “Antibacterial profile against drug-resistant Staphylococcus epidermidis clinical strain and structure-activity relationship studies of 1H-pyrazolo[3,4-b]pyridine and thieno[2,3-b]pyridine derivatives” (Bioorg Med Chem, 2008).
Converted amounts (≈) assume the structure as drawn. The source made the active and inactive calls. No cut-off for these calls is given here.

Tests used:
[1] = Cytotoxicity against human PBMC assessed as cell viability at 700 uM after 3 to 5 days by XTT method; assay type: cell-based; conditions: PBMC (peripheral blood mononuclear cells), read-out: Activity
In short: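 Human PBMCs from healthy donors isolated by density gradient from buffy coats, kept in RPMI 1640 with 10% heat-inactivated FBS, penicillin, streptomycin, 2 mM glutamine, 10 mM Hepes; stimulated 2–3 days with 5 µg/mL PHA, then kept with 5 U/mL IL-2. Compound at 700 µM, 5% CO2, 37 °C; XTT added, OD 450 nm after 2 h; duplicate, at least three times.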

Serratia marcescens = experiment: Antibacterial activity against drug-resistant Serratia marcescens clinical isolate assessed as inhibition zone diameter after 24 hrs by antibacterial susceptibility test; assay type: functional, organism-based
[2] = tested on: Staphylococcus epidermidis; experiment: Antibacterial activity against drug-resistant Staphylococcus epidermidis clinical isolate after 24 hrs by macro-dilution broth method; assay type: functional
[3] = tested on: Staphylococcus epidermidis; experiment: Antibacterial activity against drug-resistant Staphylococcus epidermidis clinical isolate assessed as inhibition zone diameter after 24 hrs by antibacterial susceptibility test; assay type: functional
Enterobacter cloacae = experiment: Antibacterial activity against drug-resistant Enterobacter cloacae clinical isolate assessed as inhibition zone diameter after 24 hrs by antibacterial susceptibility test; assay type: functional, organism-based
Klebsiella pneumoniae = experiment: Antibacterial activity against drug-resistant Klebsiella pneumoniae clinical isolate assessed as inhibition zone diameter after 24 hrs by antibacterial susceptibility test; assay type: functional, organism-based
Escherichia coli = experiment: Antibacterial activity against drug-resistant Escherichia coli clinical isolate assessed as inhibition zone diameter after 24 hrs by antibacterial susceptibility test; assay type: functional, organism-based
[4] = tested on: Acinetobacter calcoaceticus; experiment: Antibacterial activity against drug-resistant Acinetobacter calcoaceticus clinical isolate assessed as inhibition zone diameter after 24 hrs by antibacterial susceptibility test; assay type: functional, organism-based
Enterococcus faecalis = experiment: Antibacterial activity against drug-resistant Enterococcus faecalis clinical isolate assessed as inhibition zone diameter after 24 hrs by antibacterial susceptibility test; assay type: functional, organism-based
Pseudomonas aeruginosa = experiment: Antibacterial activity against drug-resistant Pseudomonas aeruginosa clinical isolate assessed as inhibition zone diameter after 24 hrs by antibacterial susceptibility test; assay type: functional, organism-based
Proteus mirabilis = experiment: Antibacterial activity against drug-resistant Proteus mirabilis clinical isolate assessed as inhibition zone diameter after 24 hrs by antibacterial susceptibility test; assay type: functional, organism-based
[5] = tested on: Staphylococcus epidermidis; experiment: Antibacterial activity against drug-resistant Staphylococcus epidermidis clinical isolate at 5 mg/ml; assay type: functional, organism-based
In short: (§1)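 Growth-curve assay on fluoro-substituted derivatives (ortho-, meta-, para-F). Logarithmic-phase cultures incubated with compound at 1× and 10× MIC and at 5 mg/mL. Optical density at 560 nm monitored over 6 h and expressed as growth (%) relative to untreated control.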

[6] = tested on: Staphylococcus epidermidis; experiment: Antibacterial activity against drug-resistant Staphylococcus epidermidis clinical isolate at 10 times MIC; assay type: functional, organism-based; in short: as §1
[7] = tested on: Staphylococcus epidermidis; experiment: Antibacterial activity against drug-resistant Staphylococcus epidermidis clinical isolate at 16 ug/ml; assay type: functional, organism-based

Row | Structure (SMILES) | viability at 700 µM [1] [%] | Activity (Serratia marcescens) | MIC [2] [µg/mL] | inhibition zone (IZ) [3] [mm] | Activity (Enterobacter cloacae) | Activity (Klebsiella pneumoniae) | Activity (Escherichia coli) | Activity [4] | Activity (Enterococcus faecalis) | Activity (Pseudomonas aeruginosa) | Activity (Proteus mirabilis) | Activity [5] | Activity [6] | Activity [7]
1 | Cc1cccc(Nc2c(C(=O)O)cnc3c2cnn3-c2ccccc2)c1 | 100 | inactive | 64 (≈ 186 µM) | 16 | inactive | inactive | inactive | inactive | inactive | inactive | inactive | – | – | –
2 | O=C(O)c1cnc2c(cnn2-c2ccccc2)c1Nc1ccccc1F | – | – | – | – | – | – | – | – | – | – | – | inactive | – | –
3 | O=C(O)c1cnc2c(cnn2-c2ccccc2)c1Nc1cccc(Br)c1 | 100 | inactive | 16 (≈ 39.1 µM) | 17 | inactive | inactive | inactive | inactive | inactive | inactive | inactive | – | – | –
4 | O=C(O)c1cnc2c(cnn2-c2ccccc2)c1Nc1cccc(F)c1 | 100 | inactive | 16 (≈ 45.9 µM) | 20 | inactive | inactive | inactive | inactive | inactive | inactive | inactive | – | Active | Active
5 | O=C(O)c1cnc2c(cnn2-c2ccccc2)c1Nc1cccc(Cl)c1 | 100 | inactive | 16 (≈ 43.9 µM) | 17 | inactive | inactive | inactive | inactive | inactive | inactive | inactive | – | – | –
6 | O=C(O)c1cnc2c(cnn2-c2ccccc2)c1Nc1ccc(F)cc1 | 100 | inactive | – | 0 | inactive | inactive | inactive | inactive | inactive | inactive | inactive | inactive | – | –
7 | O=C(O)c1cnc2c(cnn2-c2ccccc2)c1Nc1cccc([N+](=O)[O-])c1 | 100 | inactive | – | 12 | inactive | inactive | inactive | inactive | inactive | inactive | inactive | – | – | –
8 | O=C(O)c1cnc2sccc2c1Nc1cccc(Cl)c1 | 100 | inactive | – | 0 | inactive | inactive | inactive | inactive | inactive | inactive | inactive | – | – | –
9 | COc1cccc(Nc2c(C(=O)O)cnc3c2cnn3-c2ccccc2)c1 | 100 | inactive | 16 (≈ 44.4 µM) | 15 | inactive | inactive | inactive | inactive | inactive | inactive | inactive | – | – | –
